Bioassay records from PubChem BioAssay.
T cruzi inh: T. cruzi replication inhibition; T. cruzi beta-gal in NIH3T3, luminescence, 90 h; inhibition, % (test concentration not listed); hit rate 1.4% among 300,000;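 active = mean inhibition across valid replicates above about 55%, limit read from the data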;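 also: signal also drops with host cell toxicity which is not excluded here; higher percent means less beta-gal luminescence so fewer parasites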
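Test system: β-gal T. cruzi (Tulahuen C4) inside NIH/3T3 cells / Quantity: 5,000 cells/well / Measured by: luminescence from GalScreen with 0.05% NP40, read after 60 min / Medium: DMEM plus 2% FBS / Measure: parasite load inhibition, % / Reagent: Tulahuen C4 trypomastigotes, 5000/well / Schedule: co-culture of at least 90 h after 3 h attachment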
CHOP UPR activ: activators of apoptotic arm of unfolded protein response (CHOP); hit rate 0.34% among 330,000; CHO-CHOP luciferase reporter, UPR activation, luminescence; percent of tunicamycin response over DMSO baseline; AID 449763; activation, % at 10 µM;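 active = at 10 µM dose, activation of 40% or more, normalized to positive control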
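Assay system: CHO cells with stable CHOP pathway luciferase reporter; Buffer or medium: F12 plus 10% serum; Times: 16-18 h cell attachment, then 6 h compound exposure, 37 °C; Signal: luciferase luminescence; Read-out basis: percent activation relative to tunicamycin control; Control set: tunicamycin high control, DMSO low control.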
CSC inhib: blocks cancer stem cells. cancer stem cell-like cells viability, luminescence. inhibition, % at 7.5 µM. hit rate 1.1% among 300,000. AID 2717; in the data active = inhibition above about 75%; tested in HMLE shEcad cells
Mdm2-MdmX inh: inhibitors of human Mdm2/MdmX interaction | hit rate 3% among 330,000 | O15151+Q00987 | AID 485346 | inhibition, % at 8 µM | SaOS-2 split-luciferase Mdm2/MdmX complementation, luminescence;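 active = inhibition of at least 50% at 8 µM in the primary screen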
Beta cell apopt: blocks beta cell apoptosis. INS-1E cytokine-induced death, ATP luminescence, 48 h; percent of positive-control rescue, neutral wells zero. AID 435005. protection from apoptosis, % (test concentration not listed). hit rate 0.8% among 300,000;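 active = Every replicate reaches about 75%, or at least half do and their mean reaches it too, limit read from the data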;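 also: higher means more ATP so stronger rescue from cytokine killing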
XBP1 UPR activ: adaptive UPR (XBP1) activation | activation, % at 20 µM | CHO-XBP1 luciferase reporter, IRE1-XBP1 UPR activation, luminescence; percent of tunicamycin response, DMSO as zero | hit rate 0.33% among 330,000;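 active = versus positive control, 20 µM dose yields 30% or more activation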
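Test system: CHO-XBP1 luciferase reporter cells | Buffer or medium: Serum-containing F12 medium, 10% FBS | Schedule: 6 h compound exposure at 37 °C, 5% CO2 | Detection: Steady-Glo luciferase glow luminescence, 10 min after reagent addition | Read-out basis: Activation, % of tunicamycin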
CHOP UPR conf: confirmation of apoptotic unfolded protein response (CHOP) activators; shares compounds with CHOP UPR activ; CHO-CHOP cells, CHOP-luciferase reporter luminescence; percent of tunicamycin response, DMSO as zero; activation, % at 10 µM; hit rate 64% among 1,000; AID 463112; in the data active = activation above about 33%
UPR XBP1 confirm: confirmation of adaptive unfolded protein response (XBP1) activators; shares compounds with XBP1 UPR activ; CHO-XBP1 IRE1-XBP1 luciferase reporter, luminescence; activation, % at 20 µM; hit rate 63% among 1,000; AID 485299;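 active = reporter signal at least 30% of the positive control's activation in two or more of four replicate wells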
Mdm2-MdmX conf: confirmation of human Mdm2/MdmX interaction inhibitors; Mdm2-MdmX binding, luminescent assay; hit rate 55% among 10,000; shares compounds with Mdm2-MdmX inh; inhibition, % at 8 µM; in the data active = inhibition above about 40%
FLuc counter: counter-screen for Mdm2/MdmX inhibitors: full-length luciferase; inhibition, % at 8 µM; shares compounds with Mdm2-MdmX inh; hit rate 77% among 6,200; SaOS-2 full-length luciferase counterscreen, luminescence; AID 504607;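 active = mean inhibition at 8 µM reaching about 37%, which flags the compound as non-specific, limit read from the data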;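 also: p53-null SaOS-2 cells with luciferase driven by a doxycycline-inducible promoter; compound on cells about two nights before reading with doxycycline added after day one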
Hits are given with their value. Compounds with a hit are over-represented: about 5% of the library has one in this group of screens.

`OCCNc1nc(Nc2ccc(Br)cc2)nc2ccccc12` gave T cruzi inh 62, CHOP UPR activ 76, CSC inhib inactive, Mdm2-MdmX inh 70, Beta cell apopt inactive, XBP1 UPR activ 41, CHOP UPR conf 60, UPR XBP1 confirm 46, Mdm2-MdmX conf 55 and FLuc counter 67.
Cn1nc(C(F)(F)F)c(/C=N/OC(=O)c2ccccc2Cl)c1SCc1ccccc1Cl was read as T cruzi inh inactive, CHOP UPR activ inactive, CSC inhib inactive, Mdm2-MdmX inh 54.8, Beta cell apopt inactive, XBP1 UPR activ 89.4, UPR XBP1 confirm 97.8 and Mdm2-MdmX conf inactive.
For COc1cc(/C=N/Nc2nc(Nc3ccccc3)nc(-n3nc(C)cc3C)n2)cc(OC)c1OC the results were T cruzi inh 54.5, CHOP UPR activ inactive, CSC inhib 102.4, Mdm2-MdmX inh 68.6, Beta cell apopt inactive, XBP1 UPR activ 71.7, UPR XBP1 confirm 89.9, Mdm2-MdmX conf 66.2 and FLuc counter 78.1.
For COc1ccc2[nH]c(CN3CCN(CC=C(C)C)C(CCO)C3)c(C)c2c1 (stereo not drawn) the results were T cruzi inh inactive, CHOP UPR activ inactive, CSC inhib inactive, Mdm2-MdmX inh inactive, Beta cell apopt inactive and XBP1 UPR activ inactive.
O=C(NC1CCN(C(=O)N2c3ccccc3Sc3ccccc32)CC1)c1ccccc1Cl was read as T cruzi inh inactive, CHOP UPR activ inactive, CSC inhib inactive, Mdm2-MdmX inh inactive, Beta cell apopt inactive and XBP1 UPR activ inactive.
`O=C(NC12CC3CC(CC(C3)C1)C2)c1cc([N+](=O)[O-])ccc1N1CCOCC1` gave T cruzi inh inactive, CHOP UPR activ inactive, CSC inhib inactive, Mdm2-MdmX inh inactive, Beta cell apopt inactive and XBP1 UPR activ inactive.
For Cc1cc(-n2c(SCC(=O)Nc3ccc(Br)cc3)nc3n[nH]c(C)c3c2=N)ccc1Cl the results were T cruzi inh inactive, CHOP UPR activ inactive, CSC inhib inactive, Mdm2-MdmX inh 85.9, Beta cell apopt inactive, XBP1 UPR activ 36.3, UPR XBP1 confirm inactive, Mdm2-MdmX conf 43.0 and FLuc counter 63.9.
`CC(C)(C)NS(=O)(=O)c1ccc(NC(=O)CS(=O)(=O)Cc2ccccc2)cc1` gave T cruzi inh inactive, CHOP UPR activ inactive, CSC inhib inactive, Mdm2-MdmX inh inactive, Beta cell apopt inactive and XBP1 UPR activ inactive.
`CC(C)(C)C(=O)NC(=S)NNC(=O)c1ccc(-c2ccccc2)cc1` gave T cruzi inh inactive, CHOP UPR activ 69, CSC inhib 91, Mdm2-MdmX inh 57, Beta cell apopt 76, XBP1 UPR activ 72, CHOP UPR conf 84, UPR XBP1 confirm 50, Mdm2-MdmX conf 46 and FLuc counter inactive.
For CC(=O)C[C@@H](O)CC(=O)[C@@H]1OC(=O)CCCCCCCc2ccccc21 the results were CHOP UPR activ inactive, Mdm2-MdmX inh inactive, Beta cell apopt inactive and XBP1 UPR activ inactive.
C(=N\Nc1nc2ccccc2[nH]1)/c1ccc2c(c1)OCCO2 was read as T cruzi inh inactive, CHOP UPR activ inactive, CSC inhib inactive, Mdm2-MdmX inh inactive and XBP1 UPR activ inactive.
`NCCc1c(-c2ccccc2)n(-c2ccccc2)c2ccccc12` gave T cruzi inh 63.6, CHOP UPR activ inactive, Mdm2-MdmX inh 61.1, XBP1 UPR activ 37.5, UPR XBP1 confirm 83.8, Mdm2-MdmX conf 53.2 and FLuc counter 70.7.
